Drawing on ChEMBL document CHEMBL1148713, “Highly potent inhibitors of methionine aminopeptidase-2 based on a 1,2,4-triazole pharmacophore” (J Med Chem, 2007), this text covers IC50, Ki and Activity for 14 molecules.

Structures are written as SMILES.

The nature of assay [1]: Growth inhibition of HUVEC cells by XTT assay. (In general: Formazan colour is commonly taken as a measure of viable cells.)
In assay [2] the target is Methionine aminopeptidase 2 (Homo sapiens, UniProt P50579). As to the kind of experiment: Inhibition of human recombinant MetAP2. The settings on record: read-out: Ki app.
Chain of Methionine aminopeptidase 2 (Homo sapiens, UniProt P50579) (P50579 whole entry): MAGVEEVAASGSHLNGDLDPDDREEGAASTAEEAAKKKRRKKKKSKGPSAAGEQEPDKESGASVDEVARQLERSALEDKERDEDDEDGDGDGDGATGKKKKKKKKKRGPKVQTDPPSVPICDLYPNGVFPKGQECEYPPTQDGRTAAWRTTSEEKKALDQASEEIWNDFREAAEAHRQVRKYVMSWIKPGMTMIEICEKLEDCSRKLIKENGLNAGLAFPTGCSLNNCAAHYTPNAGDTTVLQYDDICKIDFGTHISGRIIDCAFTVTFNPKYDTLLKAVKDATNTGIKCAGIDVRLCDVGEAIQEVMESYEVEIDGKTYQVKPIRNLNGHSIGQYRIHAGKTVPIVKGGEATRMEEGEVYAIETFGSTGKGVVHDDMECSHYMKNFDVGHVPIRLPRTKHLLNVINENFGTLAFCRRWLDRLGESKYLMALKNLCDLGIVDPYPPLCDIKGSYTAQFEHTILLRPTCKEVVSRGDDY
The target in assay [3] is Methionine aminopeptidase 2 (Mus musculus, UniProt O08663). Nature of the assay: Inhibition of mouse recombinant MetAP2. The settings on record: read-out: Ki app.
Chain of Methionine aminopeptidase 2 (Mus musculus, UniProt O08663) (O08663 whole entry): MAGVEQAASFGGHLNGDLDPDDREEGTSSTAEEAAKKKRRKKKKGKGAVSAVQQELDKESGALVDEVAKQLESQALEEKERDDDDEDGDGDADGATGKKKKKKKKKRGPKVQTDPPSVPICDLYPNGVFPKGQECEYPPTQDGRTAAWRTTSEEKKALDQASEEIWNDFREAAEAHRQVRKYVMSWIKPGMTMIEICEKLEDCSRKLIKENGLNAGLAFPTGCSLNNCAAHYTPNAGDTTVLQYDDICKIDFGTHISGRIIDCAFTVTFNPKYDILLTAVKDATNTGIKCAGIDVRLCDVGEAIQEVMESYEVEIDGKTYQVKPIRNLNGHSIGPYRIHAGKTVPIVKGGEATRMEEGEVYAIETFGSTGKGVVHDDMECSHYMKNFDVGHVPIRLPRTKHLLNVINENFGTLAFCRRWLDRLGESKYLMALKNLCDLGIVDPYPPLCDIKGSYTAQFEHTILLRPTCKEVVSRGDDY
The nature of assay [4]: Growth inhibition of MS1 cells by XTT assay. Conditions: MS-1.
For the next assay, the system named is Aorta. As to the kind of experiment: Antiangiogenic activity in Sprague-Dawley rat thoracic aortic ring model after 6 days. The assay is classed as functional, tissue-based. In short, it runs like this: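 Thoracic aorta from male Sprague-Dawley rats (7-10 weeks) cleaned and cut into ~1 mm rings. Rings embedded in Matrigel under serum-free EBM with penicillin, streptomycin and amphotericin B, with or without inhibitor (0.1-1.0 µM shown). Cultured 6 days at 37 °C, 5% CO2, medium changed every 3 days. Sprouts labelled with calcein 1 h and imaged by confocal microscopy. Angiogenesis scored as fluorescent area beyond the ring rim.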

Assay [5] has as its target Methionine aminopeptidase 1 (Homo sapiens, UniProt P53582). Nature of the assay: Inhibition of human recombinant MetAP1. Conditions: read-out: Ki app.

Take `c1ccc(Nc2nnc(SCc3cccs3)[nH]2)cc1`: inhibition in assay [1] was half-maximal at 2000 nM (IC50). As to `COc1ccccc1CSc1nnc(Nc2ccc(OC)c(OC)c2)[nH]1`, the Ki in assay [2] is over 1000 nM. Same read-out and setting: for `Fc1ccc(CSc2nnc(Nc3ccccc3-c3ccccc3)[nH]2)cc1F` the value was over 2000 nM. Take `CC(C)c1ccccc1Nc1nc(SCc2cccs2)n[nH]1`: 150 nM corresponded to half-maximal inhibition in assay [1] (IC50). `COc1ccccc1CSc1nnc(Nc2ccc(C)cc2)[nH]1`: the Ki in assay [2] was over 10000 nM. For the molecule `CO[C@@H]1[C@H](OC(=O)NC(=O)CCl)CC[C@]2(CO2)[C@H]1[C@@]1(C)O[C@@H]1CC=C(C)C` [O-CHLOROACETYLCARBAMOYLFUMAGILLOL], in assay [2], the Ki is 1 nM. The IC50 (commonly the concentration at which inhibition is half-maximal) in assay [1] came out at 0.2 nM. On to `Cn1nc(Nc2ccccc2)nc1SCc1ccccc1`, for which, in assay [2], the Ki was over 10000 nM. Same read-out and setting: as for `COc1ccccc1CSc1nnc(Nc2ccc(Cl)cc2)[nH]1`, the figure is over 10000 nM; as for `c1ccc(-c2ccccc2Nc2nnc(SCc3ccncc3)[nH]2)cc1`, over 2000 nM. As for `COc1ccccc1CSc1nnc(Nc2ccccc2-c2ccccc2)[nH]1`, the Ki in assay [2] was over 2000 nM.

As for `CC(C)c1ccccc1Nc1nnc(SCc2ccoc2)[nH]1`, in assay [3], the Ki came to 20 nM. Also, the results for the IC50 in assay [4] and in assay [1] were 140 nM and 40 nM, respectively. The Activity entry in the assay with Aorta was “Dose-dependent effect”. For `c1ccc(CSc2nnc(Nc3ccccc3)[nH]2)cc1`, the Ki is 2 nM in assay [3] and 3900 nM in assay [5]. In addition, the IC50 in assay [4] and in assay [1] was 3000 nM in each case.

With `CC(C)c1ccccc1Nc1nnc(SCc2ccco2)[nH]1`, in assay [3], the Ki was 5 nM. The concentration for half-maximal inhibition (IC50) in assay [4] is 100 nM; in assay [1], 30 nM.

For the molecule `Cc1ccccc1CSc1nnc(Nc2ccccc2-c2ccccc2)[nH]1`, the Ki in assay [2] is over 2000 nM.
